# Compound activity deposited in PubChem by Sanford-Burnham Center for Chemical Genomics.
# An excerpt weighted towards active compounds, which were near 2.3% of everything screened.
# ATG4B inhibitor = inhibitors of human ATG4B cysteine protease | Q9Y4P1 | ATG4B cleavage of LC3-PLA2, NBD-HPC fluorescence, 1 h | inhibition, % at 8.33 µM | actives 0.51% (n = 340,000) | AID 504462; in the data active means inhibition above about 40%
# Target sequence (Q9Y4P1 whole entry, looked up): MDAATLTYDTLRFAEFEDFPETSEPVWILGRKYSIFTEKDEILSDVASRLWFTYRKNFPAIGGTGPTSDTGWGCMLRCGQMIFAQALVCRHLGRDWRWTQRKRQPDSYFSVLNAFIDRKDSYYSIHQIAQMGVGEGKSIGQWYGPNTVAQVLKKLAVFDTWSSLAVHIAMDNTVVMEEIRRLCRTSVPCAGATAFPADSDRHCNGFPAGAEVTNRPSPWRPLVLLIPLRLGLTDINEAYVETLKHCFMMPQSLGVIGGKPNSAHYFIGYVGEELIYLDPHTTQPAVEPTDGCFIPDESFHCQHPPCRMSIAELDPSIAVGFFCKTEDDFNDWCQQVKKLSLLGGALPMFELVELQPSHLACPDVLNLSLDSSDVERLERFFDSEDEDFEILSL
# SKN-1 inh = blocks SKN-1 activity in C. elegans; C. elegans VP596 Pgst-4::GFP/RFP ratio, acrylamide-induced, 24 h; inhibition, % at 21.8 µM; actives 0.49% (n = 360,000);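 active means interference check ratio from 0.5 to 1.5 plus GFP to RFP signal ratio inhibition reaching or exceeding a fixed threshold, cut at about 30% in these data, passing the limit was not always enough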
# MT1-MMP act inh = inhibitors of human MT1-MMP activation. HT1080 RFP-PRO-GFP cells, GFP/RFP ratio fluorescence, overnight; percent of plate control window, DMSO zero. GFP/RFP ratio change, % at 20 µM. actives 0.061% (n = 360,000);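 active means GFP/RFP ratio change of at least 30% with cell ATP level not reduced by more than half and red fluorescence within 50% of control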
#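 Assay system: HT1080 RFP-PRO-GFP cells | Dosing: 20 µM single dose, 1% DMSO | Incubation: Cells overnight before dosing, compound overnight, 37 °C, 5% CO2 | Evaluation: GFP/RFP fluorescence ratio | Control set: DMSO-only wells and HT1080 RFP-L50D-GFP cell wells as references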
# MPTP block = inhibitors of mitochondrial permeability transition pore; isolated mouse mitochondria, Ca2+ swelling absorbance, 30 min; inhibition, % at 10 µM; actives 1.4% (n = 360,000); AID 602449;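 active means inhibition of 50% or more, scaled per plate between neutral and stimulator controls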;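 further: 0% = DMSO wells given calcium and 100% = 1 mM EGTA wells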
# Active calls of the source: *; x = no result given.
SMILES,ATG4B inhibitor,SKN-1 inh,MT1-MMP act inh,MPTP block
COC(=O)c1sc(NC(=O)CSc2nc3cccnc3n2C)nc1C,-7.0,7.5,2.2,0.3
COCCNC(=O)c1ccccc1NC(=O)CCSc1ccccc1,1.1,-9.4,0.3,-0.4
O=[N+]([O-])c1cc(S(=O)(=O)N2CCCC2)ccc1N/N=C/c1cccs1,-8.6,36.1*,9.3,3.8
CC(=O)c1c(C(C)=O)c(C)n(-c2ccc(N)c(C)c2)c1C,3.3,17.6,1.5,2.5
N/C(=N\OC(=O)c1ccc(Cl)c(Cl)c1)c1cccnc1,-7.1,51.5*,5.3,-0.7
S=C(NCc1ccncc1)Nc1ccc(Br)cc1,4.2,6.6,3.6,1.1
O=C(CN1CCCC1)Nc1sc2c(c1C(=O)Nc1ccc(Br)cc1)CCC2,0.5,37.9*,-4.5,2.7
O=C(Cn1c(=O)cnc2ccccc21)N1CCN(S(=O)(=O)c2ccccc2Br)CC1,17.6,-2.7,0.6,-1.0
Cc1ccc(OCC(=O)Nc2nnc(S(=O)(=O)N3CCC(C)CC3)s2)cc1,1.7,0.6,-10.2,3.3
OC(CNCC1CCCO1)Cn1c2ccc(Cl)cc2c2cc(Cl)ccc21 (stereo not drawn),-10.7,-4.7,-1.8,3.0
CCn1c(CSc2nnc(-c3ccncc3)n2C)nc2cc(C(=O)O)ccc21,-4.7,40.6*,20.9,0.8
COC(=O)[C@]1(Cc2ccccc2)N[C@H](CN(C)C(=O)Nc2ccc(OC)cc2)[C@@H]2C(=O)N(Cc3ccccc3)C(=O)[C@@H]21,-7.9,-7.8,2.6,0.6
COc1ccc(C(c2nnnn2C2CCCCC2)N2CCN(C/C=C/c3ccccc3)CC2)cc1 (stereo not drawn),x,14.1,-3.0,-0.3
CC1=C(C(=O)c2ccccc2)C(c2cn(-c3ccccc3)nc2-c2ccc(Cl)cc2)NC(=S)N1 (stereo not drawn),-12.3,37.7*,-21.7,0.1
N/C(=N\OC(=O)COc1ccc(Cl)cc1)c1cccnc1,-4.8,36.6*,4.4,1.6
COCCCNC(=O)C1=CCN(S(=O)(=O)c2ccc(C)cc2)CC1,3.5,8.2,0.0,1.9
COc1cc(CCC(=O)OCC(=O)Nc2ccc(F)cc2F)cc(OC)c1OC,0.9,40.5*,-0.3,-1.8
Cc1ccc(S(=O)(=O)N2CC=C(c3c(C)n(C)c4ccccc34)CC2)cc1,-4.5,52.3*,12.6,0.5
Cc1ccc(NC(=O)CNC(=O)c2cccs2)cc1S(=O)(=O)Nc1ccc(Cl)cc1,-9.2,41.5*,-1.3,5.0
CC(C(=O)O)N1C(=O)/C(=C/C=C/c2ccco2)SC1=S (stereo not drawn),71.6*,9.1,2.1,-3.3
FC(F)(F)c1ccc(-c2csc(-c3ccno3)n2)cc1,-6.1,44.0*,-1.3,0.6
COc1ccc2oc(C(=O)Nc3ccc(S(=O)(=O)N(C)C4CCN(C)CC4)cc3)c(C)c2c1,-18.1,10.0,-4.8,-0.6
Cc1ccc(S(=O)(=O)N2CCSCCSCCSCCSCC2)cc1,-3.4,6.5,1.8,-1.6
COc1cc(SC)ccc1C(=O)Nc1ccc(Cl)cn1,-0.8,35.3*,-2.1,0.9
CCOC(=O)c1ccc(Nc2c(OCC)c(=O)c2=O)cc1,2.7,9.2,0.2,18.3
SMILES,ATG4B inhibitor,SKN-1 inh,MT1-MMP act inh,MPTP block
O=S1(=O)CC(N2CCCCC2)CN1CCc1ccccc1 (stereo not drawn),x,1.2,2.7,0.3
O=C(Nc1ccc(Br)c(Cl)c1)c1ccco1,-8.9,86.2*,-0.9,1.1
O=C(Nc1nc(-c2ccccc2)cs1)c1ccccc1F,25.8,53.2*,-1.1,5.1
CCOC(=O)c1c(C)[nH]c(C(=O)OCC(=O)N2CCN(S(=O)(=O)c3ccccc3)CC2)c1C,-17.4,42.2*,-3.3,0.5
Clc1ccc2oc(-c3ccccc3)nc2c1,-5.0,27.6,-0.9,-0.7
Cc1c(C)c(C)c(C(=O)c2ccc(NC(=O)c3ccccc3C(=O)O)cc2)c(C)c1C,94.0*,0.9,6.1,0.7
CC(C)(C)NC(=O)COc1ccccc1C#N,-2.9,1.8,-3.0,-0.6
COc1ccc(-c2csc(-c3ccc(O)cc3)n2)cc1,-9.7,-3.4,0.1,10.1
Clc1ccc(CN2CCCCCC2)cc1,-9.7,-2.7,-0.6,-0.1
CCCOC(=O)c1ccc(NC(=O)/C=C/c2cccs2)cc1,12.3,46.9*,-6.5,19.2
O=[N+]([O-])c1cccc(-c2csc(Nc3ccccc3)n2)c1,5.6,35.4*,-1.1,3.4
